Series [1] is described as follows: Stability in rat liver microsomes assessed as parent compound remaining at 1 uM measured after 60 mins in presence of NADPH by LC-MS/MS analysis. The class given is ADME, Microsome. Particulars: read-out: Stability. In outline: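 Compound at 1 μM was incubated with 0.3 mg/ml rat liver microsomes in 100 mM potassium phosphate pH 7.4 with 2 mM NADPH and 3 mM MgCl2, in duplicate at 37 °C for 60 min. A control without NADPH was run alongside. Samples at 0 and 60 min were quenched in cold acidified acetonitrile with internal standards, and percent parent remaining was measured by LC-MS/MS.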
A general note: Liver microsomes are vesicles of endoplasmic reticulum, rich in cytochrome P450 enzymes.

Series [2] is described as follows: Stability in rat liver microsomes. The format is ADME, Microsome. In a few lines: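 Rat liver microsomes at 0.3 mg/ml protein with 1 μM compound, in 100 mM potassium phosphate pH 7.4, 2 mM NADPH, 3 mM MgCl2. Incubated in duplicate for 60 min at 37 °C with shaking, with a duplicate NADPH-free control. Sampled at T=0 and 60 min into cold acidified acetonitrile with internal standards. Percent parent remaining measured by LC-MS/MS (ESI, MRM).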

The target of series [3] is T1, Collagenase 3 (Homo sapiens, UniProt P45452). The series can be described thus: Inhibition of MMP13 (unknown origin). In outline: (§1)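 FRET assay with the catalytic domain of recombinant human MMP and a 5-FAM/QXL520 peptide substrate. Buffer was HEPES pH 7.5 with CaCl2, 0.01% Brij-35, 0.1 mg/ml BSA and 5% DMSO. Enzyme and compound were preincubated 10 min, then substrate was added. Fluorescence (ex 490/em 520 nm) was read every 5 min for 2 h at room temperature, and the initial linear slope was used. Curves had 12 doses, 3-fold dilutions from 100 μM, run in duplicate and averaged.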

The test system of series [4] is Rattus norvegicus. Kind of series: Chondro-protective activity in MIA-induced Sprague-Dawley rat osteoarthritis model assessed as reduction of bone resorption in tibia at 0.06 mg, ia administered once per week for 3 weeks starting from 5 days post MIA treatment and measured after 26 days post MIA injection. Details: scale not given: the % may be the effect or the level left. The format is functional. In outline:
(§2)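 Male Sprague-Dawley rats (175–200 g) received 2 mg MIA in 40 μl into the right knee. Saline suspensions were given intra-articularly on days 5, 12 and 19, with 8 rats per group and 5 naive rats. Right knees were taken on day 26, then formalin-fixed, decalcified, paraffin-sectioned and toluidine blue-stained. A veterinary pathologist scored cell loss (area without viable chondrocytes), proteoglycan loss (staining intensity), bone resorption and osteophytes. Statistics were ANOVA or Kruskal-Wallis with post-tests versus vehicle.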

In series [5] the test system is Rattus norvegicus. The series can be described thus: Chondro-protective activity in MIA-induced Sprague-Dawley rat osteoarthritis model assessed as reduction of cell loss at 0.06 mg, ia administered once per week for 3 weeks starting from 5 days post MIA treatment and measured after 26 days post MIA injection. The class given is functional, organism-based. In a few lines: as §2

The test system of series [6] is Rattus norvegicus. Kind of series: Chondro-protective activity in MIA-induced Sprague-Dawley rat osteoarthritis model assessed as reduction of bone resorption in medial femoral condyle at 0.06 mg, ia administered once per week for 3 weeks starting from 5 days post MIA treatment and measured after 26 days post MIA injection. The format is functional. On the set-up: scale not given: the % may be the effect or the level left. In a few lines: as §2

Series [7] deals with Rattus norvegicus. The series can be described thus: Chondro-protective activity in MIA-induced Sprague-Dawley rat osteoarthritis model assessed as reduction of osteophyte score at 0.06 mg, ia administered once per week for 3 weeks starting from 5 days post MIA treatment and measured after 26 days post MIA injection. The class given is functional. Details: scale not given: the % may be the effect or the level left. In a few lines: as §2

Series [8] concerns Rattus norvegicus. Kind of series: Chondro-protective activity in MIA-induced Sprague-Dawley rat osteoarthritis model assessed as reduction of bone resorption in lateral femoral condyle at 0.06 mg, ia administered once per week for 3 weeks starting from 5 days post MIA treatment and measured after 26 days post MIA injection. The format is functional. Details: scale not given: the % may be the effect or the level left. In a few lines: as §2

Series [9] addresses Matrix metalloproteinase-14 (Homo sapiens, UniProt P50281). Kind of series: Inhibition of recombinant human MMP14 using QXL520-gamma-Abu-Pro-Cha-Abu-Smc-His-Ala-Dab(5-FAM)-Ala-Lys-NH2 as substrate measured every 5 mins for 2 hrs by FRET assay. In outline:
as §1

The next series deals with Stromelysin-1 (Homo sapiens, UniProt P08254). The series can be described thus: Inhibition of recombinant human MMP3 using QXL520-gamma-Abu-Pro-Cha-Abu-Smc-His-Ala-Dab(5-FAM)-Ala-Lys-NH2 as substrate measured every 5 mins for 2 hrs by FRET assay. In a few lines: as §1
Sequence of Stromelysin-1 (P08254 whole entry): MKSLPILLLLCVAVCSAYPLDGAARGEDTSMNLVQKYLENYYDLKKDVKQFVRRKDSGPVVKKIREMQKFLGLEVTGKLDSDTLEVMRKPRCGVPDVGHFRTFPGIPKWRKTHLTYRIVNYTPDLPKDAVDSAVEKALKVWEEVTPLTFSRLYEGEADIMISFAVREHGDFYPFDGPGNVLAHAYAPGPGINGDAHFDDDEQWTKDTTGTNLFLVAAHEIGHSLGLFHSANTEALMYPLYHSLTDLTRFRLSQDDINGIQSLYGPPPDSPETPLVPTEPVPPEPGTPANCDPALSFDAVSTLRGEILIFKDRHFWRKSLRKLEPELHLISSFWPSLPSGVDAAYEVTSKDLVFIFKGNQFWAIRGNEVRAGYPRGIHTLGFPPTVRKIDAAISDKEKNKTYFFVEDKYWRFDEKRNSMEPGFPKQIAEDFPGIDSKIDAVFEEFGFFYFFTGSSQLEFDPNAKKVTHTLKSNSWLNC
The test system of series [10] is Rattus norvegicus. The series can be described thus: Chondro-protective activity in MIA-induced Sprague-Dawley rat osteoarthritis model assessed as reduction in proteoglycan loss on LTP at 1 mg, ia administered once per week for 3 weeks starting from 5 days post MIA treatment and measured after 26 days post MIA injection. The class given is functional. On the set-up: scale not given: the % may be the effect or the level left. In a few lines:
as §2

In another series the target is Stromelysin-2 (Homo sapiens, UniProt P09238). The series can be described thus: Inhibition of recombinant human MMP10 using QXL520-gamma-Abu-Pro-Cha-Abu-Smc-His-Ala-Dab(5-FAM)-Ala-Lys-NH2 as substrate measured every 5 mins for 2 hrs by FRET assay.
Sequence of Stromelysin-2 (P09238 whole entry): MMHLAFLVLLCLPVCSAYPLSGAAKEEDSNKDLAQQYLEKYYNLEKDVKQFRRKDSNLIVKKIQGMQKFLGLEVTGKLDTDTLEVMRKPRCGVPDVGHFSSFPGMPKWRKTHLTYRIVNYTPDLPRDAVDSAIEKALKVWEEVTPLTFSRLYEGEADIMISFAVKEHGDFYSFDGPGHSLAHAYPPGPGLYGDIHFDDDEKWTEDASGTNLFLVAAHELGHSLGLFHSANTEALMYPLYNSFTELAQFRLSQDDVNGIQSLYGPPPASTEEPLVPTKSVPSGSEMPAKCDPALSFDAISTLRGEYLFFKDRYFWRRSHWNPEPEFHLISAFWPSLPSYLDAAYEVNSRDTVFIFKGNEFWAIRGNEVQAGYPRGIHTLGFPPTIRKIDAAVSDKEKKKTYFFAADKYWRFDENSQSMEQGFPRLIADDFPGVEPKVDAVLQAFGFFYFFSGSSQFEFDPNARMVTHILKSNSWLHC
Series [11] concerns Rattus norvegicus. The series can be described thus: Chondro-protective activity in MIA-induced Sprague-Dawley rat osteoarthritis model assessed as reduction in cell loss on lateral tibial plateau at 1 mg, ia administered once per week for 3 weeks starting from 5 days post MIA treatment and measured after 26 days post MIA injection. The class given is functional. On the set-up: scale not given: the % may be the effect or the level left. In a few lines: as §2

In the next series the target is T2, Interstitial collagenase (Homo sapiens, UniProt P03956).
T2 sequence (P03956 whole entry): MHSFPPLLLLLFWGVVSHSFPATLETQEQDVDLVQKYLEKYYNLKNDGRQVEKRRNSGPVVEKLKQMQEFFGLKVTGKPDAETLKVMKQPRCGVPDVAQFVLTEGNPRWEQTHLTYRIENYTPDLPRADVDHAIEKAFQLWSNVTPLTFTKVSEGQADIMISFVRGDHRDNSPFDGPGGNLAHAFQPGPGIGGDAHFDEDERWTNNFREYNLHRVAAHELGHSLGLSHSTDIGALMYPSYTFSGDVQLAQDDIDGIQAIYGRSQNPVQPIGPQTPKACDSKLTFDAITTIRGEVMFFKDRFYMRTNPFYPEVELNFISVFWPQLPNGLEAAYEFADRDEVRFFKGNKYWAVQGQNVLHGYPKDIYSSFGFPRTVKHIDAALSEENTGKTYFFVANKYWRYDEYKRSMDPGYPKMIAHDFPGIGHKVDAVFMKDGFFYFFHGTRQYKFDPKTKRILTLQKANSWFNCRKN
Kind of series: Inhibition of recombinant human MMP1 using QXL520-gamma-Abu-Pro-Cha-Abu-Smc-His-Ala-Dab(5-FAM)-Ala-Lys-NH2 as substrate measured every 5 mins for 2 hrs by FRET assay. In outline: as §1

The subject of series [12] is Rattus norvegicus. The series can be described thus: Chondro-protective activity in MIA-induced Sprague-Dawley rat osteoarthritis model assessed as reduction in proteoglycan loss on LFC at 1 mg, ia administered once per week for 3 weeks starting from 5 days post MIA treatment and measured after 26 days post MIA injection. The class given is functional. Details: scale not given: the % may be the effect or the level left. In outline:
as §2

A further series concerns the target Neutrophil collagenase (Homo sapiens, UniProt P22894). The series can be described thus: Inhibition of recombinant human MMP8 using QXL520-gamma-Abu-Pro-Cha-Abu-Smc-His-Ala-Dab(5-FAM)-Ala-Lys-NH2 as substrate measured every 5 mins for 2 hrs by FRET assay. In a few lines: as §1
Series [13] addresses 72 kDa type IV collagenase (Homo sapiens, UniProt P08253). The series can be described thus: Inhibition of recombinant human MMP2 using QXL520-gamma-Abu-Pro-Cha-Abu-Smc-His-Ala-Dab(5-FAM)-Ala-Lys-NH2 as substrate measured every 5 mins for 2 hrs by FRET assay. In a few lines: as §1
Series [14] concerns the target T1, Collagenase 3. Kind of series: Inhibition of recombinant human MMP13 using QXL520-gamma-Abu-Pro-Cha-Abu-Smc-His-Ala-Dab(5-FAM)-Ala-Lys-NH2 as substrate measured every 5 mins for 2 hrs by FRET assay. In outline:
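Catalytic domain of human recombinant MMP-13. Buffer: HEPES pH 7.5, CaCl2, 0.01% Brij-35, 0.1 mg/ml BSA and 5% DMSO. Compound was preincubated with enzyme for 10 min before substrate addition. Fluorescence (ex 490, em 520 nm) was read at room temperature. IC50 came from initial linear slopes over 12 doses, 3-fold dilutions from 100 μM, in duplicate, reported as the mean.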

Series [15] addresses Macrophage metalloelastase (Homo sapiens, UniProt P39900). Kind of series: Inhibition of recombinant human MMP12 using QXL520-gamma-Abu-Pro-Cha-Abu-Smc-His-Ala-Dab(5-FAM)-Ala-Lys-NH2 as substrate measured every 5 mins for 2 hrs by FRET assay. In a few lines: as §1
The target of series [16] is Matrix metalloproteinase-9 (Homo sapiens, UniProt P14780). The series can be described thus: Inhibition of recombinant human MMP9 using QXL520-gamma-Abu-Pro-Cha-Abu-Smc-His-Ala-Dab(5-FAM)-Ala-Lys-NH2 as substrate measured every 5 mins for 2 hrs by FRET assay. In a few lines: as §1
Sequence of Matrix metalloproteinase-9 (P14780 whole entry): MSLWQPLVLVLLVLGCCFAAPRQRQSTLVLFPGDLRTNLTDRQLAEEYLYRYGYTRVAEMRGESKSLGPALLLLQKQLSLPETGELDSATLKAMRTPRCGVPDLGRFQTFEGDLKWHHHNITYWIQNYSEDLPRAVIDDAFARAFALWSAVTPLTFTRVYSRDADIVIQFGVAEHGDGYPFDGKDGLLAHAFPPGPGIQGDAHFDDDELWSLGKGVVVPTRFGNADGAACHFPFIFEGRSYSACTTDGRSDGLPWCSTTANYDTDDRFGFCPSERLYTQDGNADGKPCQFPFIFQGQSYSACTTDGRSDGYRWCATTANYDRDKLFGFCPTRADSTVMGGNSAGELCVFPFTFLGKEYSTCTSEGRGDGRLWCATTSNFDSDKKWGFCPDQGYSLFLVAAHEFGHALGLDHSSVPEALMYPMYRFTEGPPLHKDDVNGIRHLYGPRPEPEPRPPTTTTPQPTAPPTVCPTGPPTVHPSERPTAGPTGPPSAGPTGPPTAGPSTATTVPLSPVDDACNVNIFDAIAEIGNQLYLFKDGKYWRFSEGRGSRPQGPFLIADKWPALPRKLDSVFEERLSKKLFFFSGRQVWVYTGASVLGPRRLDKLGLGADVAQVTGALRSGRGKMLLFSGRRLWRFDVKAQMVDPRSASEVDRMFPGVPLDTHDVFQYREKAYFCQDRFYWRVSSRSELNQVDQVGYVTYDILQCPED
Series [17] relates to Rattus norvegicus. The series can be described thus: Chondro-protective activity in MIA-induced Sprague-Dawley rat osteoarthritis model assessed as reduction in proteoglycan loss on MTP at 1 mg, ia administered once per week for 3 weeks starting from 5 days post MIA treatment and measured after 26 days post MIA injection. The class given is functional. Details: scale not given: the % may be the effect or the level left. In outline:
as §2

The next series addresses T3, Matrilysin (Homo sapiens, UniProt P09237).
T3 sequence (P09237 whole entry): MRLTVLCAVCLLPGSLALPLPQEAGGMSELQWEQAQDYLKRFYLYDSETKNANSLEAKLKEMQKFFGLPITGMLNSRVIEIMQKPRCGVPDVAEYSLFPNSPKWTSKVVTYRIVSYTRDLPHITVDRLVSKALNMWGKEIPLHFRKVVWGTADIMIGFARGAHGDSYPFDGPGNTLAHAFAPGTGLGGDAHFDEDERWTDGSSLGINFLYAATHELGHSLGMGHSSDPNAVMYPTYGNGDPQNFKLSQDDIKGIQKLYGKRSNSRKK
The series can be described thus: Inhibition of recombinant human MMP7 using QXL520-gamma-Abu-Pro-Cha-Abu-Smc-His-Ala-Dab(5-FAM)-Ala-Lys-NH2 as substrate measured every 5 mins for 2 hrs by FRET assay. In a few lines: as §1

Each structure is given as a SMILES string. The source made the active and inactive calls. The calls are words filed in the database; no cut-off is given here.

Sequence of Macrophage metalloelastase (P39900 whole entry): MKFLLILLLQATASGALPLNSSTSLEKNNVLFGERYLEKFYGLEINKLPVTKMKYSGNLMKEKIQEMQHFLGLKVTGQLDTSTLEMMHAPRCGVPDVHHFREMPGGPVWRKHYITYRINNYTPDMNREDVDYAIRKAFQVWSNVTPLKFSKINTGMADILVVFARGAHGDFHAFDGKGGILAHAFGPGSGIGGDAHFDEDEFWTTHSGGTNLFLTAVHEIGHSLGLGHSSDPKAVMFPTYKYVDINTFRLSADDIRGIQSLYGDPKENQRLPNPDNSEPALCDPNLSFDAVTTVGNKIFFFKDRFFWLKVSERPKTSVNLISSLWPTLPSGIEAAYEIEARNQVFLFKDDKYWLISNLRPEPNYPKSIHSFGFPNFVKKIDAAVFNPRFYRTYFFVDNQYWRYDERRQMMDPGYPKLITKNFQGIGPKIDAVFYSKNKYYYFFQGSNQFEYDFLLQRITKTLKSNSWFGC
Sequence of 72 kDa type IV collagenase (P08253 whole entry): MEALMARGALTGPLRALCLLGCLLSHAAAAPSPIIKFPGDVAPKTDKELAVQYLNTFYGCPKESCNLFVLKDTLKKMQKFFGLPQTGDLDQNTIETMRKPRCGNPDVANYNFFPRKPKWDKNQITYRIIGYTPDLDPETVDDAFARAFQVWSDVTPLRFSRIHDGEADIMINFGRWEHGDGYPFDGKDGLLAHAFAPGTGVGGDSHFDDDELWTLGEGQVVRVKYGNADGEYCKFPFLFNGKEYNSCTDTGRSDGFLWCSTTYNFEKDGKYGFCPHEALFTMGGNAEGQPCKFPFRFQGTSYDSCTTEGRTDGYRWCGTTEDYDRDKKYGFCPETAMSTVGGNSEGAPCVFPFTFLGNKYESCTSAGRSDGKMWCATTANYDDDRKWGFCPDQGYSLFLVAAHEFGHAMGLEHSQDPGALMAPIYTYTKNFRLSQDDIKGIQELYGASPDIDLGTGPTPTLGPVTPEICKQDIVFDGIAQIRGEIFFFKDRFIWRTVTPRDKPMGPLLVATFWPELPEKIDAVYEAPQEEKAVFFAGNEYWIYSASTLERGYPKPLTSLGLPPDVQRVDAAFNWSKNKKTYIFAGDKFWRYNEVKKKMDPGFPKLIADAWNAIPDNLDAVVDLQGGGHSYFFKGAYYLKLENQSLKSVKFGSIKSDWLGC
Sequence of Neutrophil collagenase (P22894 whole entry): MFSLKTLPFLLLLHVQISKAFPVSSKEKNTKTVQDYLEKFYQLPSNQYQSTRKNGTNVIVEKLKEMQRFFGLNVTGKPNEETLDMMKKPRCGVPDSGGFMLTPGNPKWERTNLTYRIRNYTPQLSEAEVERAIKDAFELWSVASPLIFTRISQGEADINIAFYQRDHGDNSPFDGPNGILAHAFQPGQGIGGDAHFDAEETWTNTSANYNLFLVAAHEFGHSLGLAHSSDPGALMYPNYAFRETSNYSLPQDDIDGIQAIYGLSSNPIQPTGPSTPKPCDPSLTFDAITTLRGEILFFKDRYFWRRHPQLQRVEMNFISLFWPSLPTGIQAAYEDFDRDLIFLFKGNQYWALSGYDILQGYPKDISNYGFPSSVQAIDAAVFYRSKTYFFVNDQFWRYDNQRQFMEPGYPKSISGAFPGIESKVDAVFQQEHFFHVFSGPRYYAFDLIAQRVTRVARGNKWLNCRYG

Regarding `Cc1cc(CNC(=O)c2cc(C(=O)NCc3ccc(C(=O)O)cc3)ncn2)ccc1F`, the remaining at 1 h, 1 µM in series [1] turned out to be 90%.

In the case of `Cc1cc(CNC(=O)c2cc(C(=O)NCc3ccc(F)c(C)c3)ncn2)ccc1F`, the Stability in series [2] is 0.6%.

Consider `C[C@H](NC(=O)c1cc(C(=O)NCc2ccc(-c3nnn[nH]3)cc2)ncn1)c1ccccc1`, for which, at Collagenase 3 [3], the IC50 (as a rule, the concentration that gives 50% inhibition) is below 0.01 µM.

With `C[C@]12C=CC(=O)C=C1CC[C@H]1[C@@H]3C[C@@H](O)[C@](O)(C(=O)CO)[C@@]3(C)C[C@H](O)[C@@]12F` [TRIAMCINOLONE], the Activity in the series on Rattus norvegicus [4] was determined as 34%; in the series on Rattus norvegicus [6], 49%; in the series with Rattus norvegicus [7] it was 40%; with Rattus norvegicus [8], 49%. Moreover, in the series on Rattus norvegicus [5], the result was inactive.

The compound `C[C@@H](NC(=O)c1cc(C(=O)NCc2ccc(-c3nnn[nH]3)cc2)ncn1)c1ccccc1` yielded an IC50 against Collagenase 3 [3] above 0.1 µM.

For the compound `[2H]C([2H])(NC(=O)c1cc(C(=O)NCc2ccc(F)c(C)c2)ncn1)c1ccc(C(=O)O)cc1`, the IC50 in [9] is above 100 µM; on Stromelysin-1 it was above 100 µM; at Stromelysin-2 it was 1 µM; at Interstitial collagenase it was above 100 µM; on Neutrophil collagenase it was 98 µM; in series [13], above 100 µM. For the same compound, the half-maximal inhibitory concentration (IC50) was 0.0048 µM on Collagenase 3 [14], above 100 µM in [15], 74 µM in series [16] and above 100 µM at Matrilysin. For the same compound, the Activity in the series with Rattus norvegicus [10] came to 15%; with Rattus norvegicus [11] it was 8%; in the series with Rattus norvegicus [12], 15%; in the series with Rattus norvegicus [17], 15%. Besides, in series [1], the remaining at 1 h, 1 µM was found to be 99%.

Source of the values: ChEMBL document CHEMBL4828711, “Development of a selective matrix metalloproteinase 13 (MMP-13) inhibitor for the treatment of Osteoarthritis” (Eur J Med Chem, 2021).
